Here are results for 14 compounds from ChEMBL document CHEMBL4765395, “Design, diversity-oriented synthesis and biological evaluation of novel heterocycle derivatives as non-nucleoside HBV capsid protein inhibitors” (Eur J Med Chem, 2020).

Active and inactive are the calls of the source. The rule behind the calls is not given here. A value given as a limit tells only on which side of the number the result lay.

What is called inhibition is the drop in the measured response relative to a control, in per cent. For orientation: IC50 means the concentration that gives 50% inhibition. Broadly, the CC50 is the concentration giving 50% cytotoxicity. As a reminder, the Kd is the free concentration of one partner at which half of the binding sites on the other are occupied at equilibrium, for simple one-to-one binding.

Data set [1] deals with Hepatitis B virus. Put plainly: Antiviral activity against HBV infected in human HepG2.2.15 cells assessed as reduction in intracellular viral DNA level at 50 uM incubated for 4 days prior to compound washout followed by compound addition and measured after 4 days by fluorogenic probe based RT-qPCR analysis relative to control. The following applies: for inhibition: time 8.0 day. The data set is classed as functional. A general note: Quantitative PCR measures a nucleic acid by following its amplification.

In data set [2] the test system is HepG2 2.2.15. Briefly: Cytotoxicity against human HepG2.2.15 cells assessed as reduction in cell viability at 50 uM incubated for 4 days prior to compound washout followed by compound addition and measured after 4 days by CCK8 assay relative to control. The class given is cell-based. The following applies: hepg2 2.2.15, 192 h, time 8 day. Background: Tetrazolium dyes change colour on reduction, which living cells bring about.

Data set [3] concerns HepG2 2.2.15. Briefly: Cytotoxicity against human HepG2.2.15 cells assessed as reduction in cell viability at 100 uM incubated for 4 days prior to compound washout followed by compound addition and measured after 4 days by CCK8 assay relative to control. The class given is cell-based. The following applies: hepg2 2.2.15, 192 h, time 8 day. A digest of the protocol: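 Three wells of 4000 HepG2.2.15 cells per well received a single 100 µM concentration for 8 days, with medium replaced on day 4. CCK-8 (10%) was added 0.5 h before the end, and OD was read at 450 and 630 nm. Percent cell death was calculated against untreated cells.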

Data set [4] deals with Hepatitis B virus. Briefly: Antiviral activity against HBV infected in human HepG2.2.15 cells assessed as […] at 100 uM incubated for 4 days prior to compound washout followed by compound addition and measured after 4 days by fluorogenic probe based RT-qPCR analysis relative to control. The data set is classed as functional. The following applies: for inhibition: time 8.0 day; for inhibition at 100 µM: HepG2.2.15, 192 h, time 8 day.

Data set [5] deals with HepG2 2.2.15. Briefly: Cytotoxicity against human HepG2.2.15 cells assessed as reduction in cell viability at 20 uM incubated for 4 days prior to compound washout followed by compound addition and measured after 4 days by CCK8 assay relative to control. The data set is classed as cell-based. The following applies: hepg2 2.2.15, 192 h, time 8 day.
Data set [6] relates to Hepatitis B virus. Briefly: Antiviral activity against HBV infected in human HepG2.2.15 cells assessed as reduction in intracellular viral DNA level at 20 uM incubated for 4 days prior to compound washout followed by compound addition and measured after 4 days by fluorogenic probe based RT-qPCR analysis relative to control. The data set is classed as functional. The following applies: for inhibition: time 8.0 day; for inhibition at 20 µM: HepG2.2.15, 192 h, time 8 day.

Data set [7] can be described thus: Selectivity index, ratio of CC50 for human HepG2.2.15 cells to IC50 for antiviral activity against HBV infected in human HepG2.2.15 cells assessed as reduction in intracellular viral DNA level. The class given is toxicity, cell-based. The following applies: read-out: Ratio CC50/IC50.
Data set [8] in a line: Selectivity index, ratio of CC50 for human HepG2.2.15 cells to IC50 for antiviral activity against HBV infected in human HepG2.2.15 cells assessed as reduction in HBeAg secretion. The data set is classed as toxicity, cell-based. The following applies: read-out: Ratio CC50/IC50.
Data set [9] deals with Hepatitis B virus. Briefly: Antiviral activity against HBV infected in human HepG2.2.15 cells assessed as reduction in HBeAg secretion incubated for 4 days prior to compound washout followed by compound addition and measured after 4 days by ELISA. The class given is functional, organism-based. The gist of the method: (§1)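 Five doses (100, 20, 4, 0.8, 0.16 µM) were added in triplicate to HepG2.2.15 cultures for 8 days, with fresh medium on day 4 and untreated controls. Day-8 supernatants were assayed for HBsAg and HBeAg by ELISA kit with absorbance read-out. IC50 is the concentration giving 50% inhibition of antigen secretion.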
A general note: ELISA stands for enzyme-linked immunosorbent assay.

A short description of data set [10]: Cytotoxicity against human HepG2.2.15 cells assessed as reduction in cell viability incubated for 4 days prior to compound washout followed by compound addition and measured after 4 days by CCK8 assay. The class given is cell-based, HepG2 2.2.15. The following applies: time 8 day. The gist of the method: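 Cytotoxicity in HepG2.2.15 cells was measured with five doses (100, 20, 4, 0.8, 0.16 µM) over 8 days, with medium changed on day 4. CCK-8 (10%) was added 0.5 h before the end, OD was read at 450/630 nm, and CC50 is the concentration killing 50% of cells against untreated controls.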

Data set [11] deals with Hepatitis B virus. Put plainly: Antiviral activity against HBV infected in human HepG2.2.15 cells assessed as […] incubated for 4 days prior to compound washout followed by compound addition and measured after 4 days by fluorogenic probe based RT-qPCR analysis. The data set is classed as functional, organism-based.
The subject of data set [12] is Hepatitis B virus. Briefly: Antiviral activity against HBV infected in human HepG2.2.15 cells assessed as reduction in HBsAg secretion incubated for 4 days prior to compound washout followed by compound addition and measured after 4 days by ELISA. The data set is classed as functional, organism-based. The gist of the method: as §1
Data set [13] in a line: Selectivity index, ratio of CC50 for human HepG2.2.15 cells to IC50 for antiviral activity against HBV infected in human HepG2.2.15 cells assessed as reduction in HBsAg secretion. The following applies: read-out: Ratio CC50/IC50. The data set is classed as toxicity, cell-based.
The test system of data set [14] is Hepatitis B virus. Put plainly: Binding affinity to recombinant HBV capsid protein assessed as response value at 22.2 uM by surface plasmon resonance analysis (reference value: 11.31). A digest of the protocol: (§2)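 Recombinant HBV capsid protein purified and amine-coupled to a CM5 sensor chip. Six doses of test compound run with running buffer containing 5% DMSO, plus eight solvent-calibration solutions and 50% DMSO solution. Samples centrifuged 15 min before loading. PBS and NaAc-HAc buffers used. Binding read as SPR response.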

Data set [15] relates to Hepatitis B virus. Put plainly: (§3) Binding affinity to recombinant HBV capsid protein by surface plasmon resonance analysis. A digest of the protocol:
as §2

Data set [16] is described as follows: as §3. On the set-up: species or system Hepatitis B virus. A digest of the protocol:
as §2

Data set [17] deals with Hepatitis B virus. Put plainly: Binding affinity to recombinant HBV capsid protein assessed as response value at 9.9 uM by surface plasmon resonance analysis (reference value: 11.31). A digest of the protocol:
as §2

The test system of data set [18] is Hepatitis B virus. Briefly: Binding affinity to recombinant HBV capsid protein assessed as response value at 14.8 uM by surface plasmon resonance analysis (reference value: 11.31). The gist of the method:
as §2

Data set [19] concerns Hepatitis B virus. Put plainly: Binding affinity to recombinant HBV capsid protein assessed as response value at 6.6 uM by surface plasmon resonance analysis (reference value: 11.31). The gist of the method:
as §2

On to `COC(=O)c1nc(-c2ccccc2OC)cnc1NC(=O)c1ccccc1`, for which, in data set [1], the inhibition entry was “inactive”. The Activity in data set [2] is 5.7%.
As to `CCOC(=O)c1cn(-c2cccc(F)c2)nc1SC1CCCCC1`, in [3], the Activity was determined as 18.1%. For the same compound, the inhibition entry in data set [4] is “inactive”.
Turning to `CC(C)Cc1nc(-c2cccs2)sc1C(=O)NCc1ccc(F)cc1`, in data set [5], the Activity was 17.8%. For the same compound, in data set [6], the inhibition entry was “inactive”.
Take `CC(C)Cc1nc(-c2cccc(F)c2)ncc1C(=O)O`: the selectivity ratio in data set [7] is above 10.1; in data set [8], above 10.3. In data set [1] (HepG2.2.15, 192 h, time 8 day), the inhibition at 50 µM worked out at 54.2%. For the same compound, the IC50 was 9.7 µM in [9], 9.9 µM in data set [11] and above 100 µM in data set [12]. Moreover, the CC50 at 192 h in data set [10] is above 100 µM. In [2], the Activity entry is “Non-Toxic”.
As to `CCOC(=O)c1cn(-c2cccc(F)c2)nc1NC`, the Activity in data set [3] came to 5.7%. Moreover, the inhibition entry in data set [4] is “inactive”.
`CC(C)Cc1nc(NC(=O)c2ccc(F)cc2)sc1C(=O)NCc1ccc(F)cc1`: the Activity in [5] was 20.7%. In [6], the inhibition at 20 µM was 29.2%.
Consider `O=C(NCc1ccc(F)cc1Cl)c1cn(-c2nccs2)nc1NCc1ccccc1`, for which, in data set [3], the Activity is given as 29.2%. The inhibition at 100 µM in data set [4] is 41.6%.
Regarding `CC(C)Cc1nc(-c2ccncc2)sc1C(=O)NCc1ccc(F)cc1`, the results for the selectivity ratio in data set [13], in data set [7] and in data set [8] were above 26.3, above 2.5 and above 1.6, respectively. Besides, the Activity in data set [5] was found to be 35.8%. The IC50 is 62.3 µM in [9], 40.5 µM in [11] and 3.8 µM in data set [12]. For the same compound, the CC50 at 192 h in data set [10] was above 100 µM. For the same compound, the inhibition at 20 µM in data set [6] is 57.8%.
With `O=C(NCc1ccc(F)cc1F)c1cn(-c2nccs2)nc1NCc1ccccc1`, in data set [3], the Activity is 16.9%. The inhibition at 100 µM in data set [4] was 32.9%.
For `CCOC(=O)c1cn(-c2cccc(F)c2)nc1NCc1ccccc1`, in data set [3], the Activity entry is given as “Non-Toxic”. Moreover, the inhibition at 100 µM in [4] amounted to 14.6%.
Take `CC(C)Cc1sc(-c2nccs2)nc1C(=O)Nc1ccc(F)cc1`: the Activity in [14] is 26.4 RU; in [3], “Non-Toxic”; in [15], “Dose-dependent effect”; in data set [17], 18.8 RU; in data set [18], 20.6 RU; in [19] it was 15.4 RU. Further, the selectivity ratio is below 0.8 in [13], 36.7 in data set [7] and below 0.8 in data set [8]. For the same compound, the Kd in data set [16] was found to be 60 µM. Besides, in data set [4], the inhibition at 100 µM came out at 89.8%. For the same compound, the results for the IC50 in data set [9], in data set [11] and in data set [12] were above 100 µM, 2.2 µM and above 100 µM, respectively. Besides, the CC50 at 192 h in data set [10] was 80.8 µM.
As to `CC(C)Cc1nc(-c2ccccc2)ncc1C(=O)NCc1ccccc1`, in data set [1], the inhibition entry is “inactive”. Besides, in data set [2], the Activity result is reported as “Non-Toxic”.
For `CC(C)Cc1nc(NC(=O)c2cccs2)sc1C(=O)NCc1ccc(F)cc1`, the Activity in data set [5] stood at 15.2%. The inhibition result in data set [6] is “inactive”.
With `CC(C)Cc1nc(-c2cc3ccccc3s2)sc1C(=O)NCc1ccc(F)cc1`, the Activity result in [5] is recorded as “Non-Toxic”. In addition, in data set [6], the inhibition at 20 µM was 21.1%.
